Test results reported in ChEMBL document CHEMBL1938309, “Stereochemical diversity of AI-2 analogs modulates quorum sensing in Vibrio harveyi and Escherichia coli” (Bioorg Med Chem, 2012).
Activity calls are given as the source filed them. The calls are words filed in the database; no cut-off is given here.

Assays:
Vibrio harveyi = assay: Growth inhibition of Vibrio harveyi MM32 at 0.1 mM after 5 hrs; assay type: organism-based; conditions: in vivo, 100 µM
Escherichia coli [1] = assay: Agonist activity at LsrB receptor in LsrF-, LsrG-, luxS-deficient Escherichia coli KX1446 assessed as induction of lsr gene expression at 150 uM after 4.5 to 5 hrs by LacZ reporter gene assay; assay type: functional
Summary of the method: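 E. coli KX1446 carrying lsr-lacZ fusion grown in LB; analog diluted from 2 mM stock in 0.01 M H2SO4, final 150 μM, no DPD added. Acid-water and AI-2 controls per series; triplicate independent cultures.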

[2] = target: T1, Autoinducer 2-binding periplasmic protein LuxP (Vibrio harveyi, UniProt P54300); assay: Agonist activity at Vibrio harveyi MM32 LuxP receptor assessed as induction of bioluminescence after 5 hrs 30 mins; assay type: functional
T1 sequence (P54300 whole entry): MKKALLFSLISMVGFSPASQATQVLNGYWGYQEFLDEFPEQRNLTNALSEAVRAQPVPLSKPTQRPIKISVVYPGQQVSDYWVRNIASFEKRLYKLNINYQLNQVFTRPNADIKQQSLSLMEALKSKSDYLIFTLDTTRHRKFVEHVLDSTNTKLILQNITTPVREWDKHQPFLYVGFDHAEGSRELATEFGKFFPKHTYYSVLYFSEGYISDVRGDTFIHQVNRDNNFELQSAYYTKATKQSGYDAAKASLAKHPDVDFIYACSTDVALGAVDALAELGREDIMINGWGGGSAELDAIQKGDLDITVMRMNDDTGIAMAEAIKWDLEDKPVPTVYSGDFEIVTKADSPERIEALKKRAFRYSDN
Summary of the method: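 MM32 reporter grown in AB medium; compounds serially diluted in 0.01 M H2SO4 water, without added DPD. Light counted as cpm after 5 h 30 min at 30 °C. EC50 from four-parameter sigmoidal fit by non-linear least squares; error bars are standard deviations.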

[3] = target: T1, Autoinducer 2-binding periplasmic protein LuxP; assay: (§1) Binding affinity to Vibrio harveyi CFP/YFP-tagged LuxP receptor assessed as decrease in FRET ratio
Summary of the method: (§2)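 Purified CFP-LuxP-YFP chimera, 12.5 µg ml⁻¹, in 25 mM sodium phosphate pH 8, 35 mM NaCl, 1 mM borate; serially diluted compounds (in 0.01 M H2SO4 water), 2.5 µl into 280 µl reaction. FRET ratio 527/485 nm; lower ratio indicates binding. EC50 from dose series; standard deviations shown.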

[4] = target: Autoinducer 2-binding periplasmic protein LuxP (Vibrio harveyi) (UniProt P54300); assay: as §1; summary of the method: as §2
Sequence of Autoinducer 2-binding periplasmic protein LuxP (Vibrio harveyi) (P54300 whole entry): as above

[5] = Inhibition of […]-deficient Salmonella Typhimurium Met844 Quorum sensing system by lacZ reporter gene assay; design: species or system Salmonella enterica subsp. enterica serovar Typhimurium
[6] = target: T1, Autoinducer 2-binding periplasmic protein LuxP; assay: Agonist activity at Vibrio harveyi LuxP receptor; assay type: functional
[7] = target: T1, Autoinducer 2-binding periplasmic protein LuxP; assay: Antagonist activity at Vibrio harveyi MM32 LuxP receptor assessed as decrease in receptor agonist DPD-induced bioluminescence after 5 hrs 30 mins; assay type: functional
Summary of the method: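 V. harveyi MM32 in AB medium with 0.1 μM DPD plus serial dilutions of test compound (in 0.01 M H2SO4 water). Luminescence read as cpm after 5 h 30 min at 30 °C; IC50 by four-parameter sigmoidal non-linear least-squares fitting.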

Escherichia coli [8] = assay: Agonist activity at LsrB receptor in LsrF-, LsrG-, luxS-deficient Escherichia coli KX1446 assessed as increase in receptor agonist DPD-induced lsr gene expression at 150 uM after 4.5 to 5 hrs by LacZ reporter gene assay; assay type: functional
Summary of the method: (§3)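 E. coli lsr-lacZ reporter KX1446 in LB with overnight culture aliquot; analogs at final 15 or 150 μM added from 2 mM stocks in 0.01 M H2SO4, with 20 µM DPD present. Acid-water and AI-2 controls.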

Escherichia coli [9] = assay: Agonist activity at LsrB receptor in LsrF-, LsrG-, luxS-deficient Escherichia coli KX1446 assessed as increase in receptor agonist DPD-induced lsr gene expression at 15 uM after 4.5 to 5 hrs by LacZ reporter gene assay; assay type: functional; summary of the method: as §3

Row | Compound | growth inhibition (GI) (Vibrio harveyi) | Activity (Escherichia coli [1]) | EC50 [2] [µM] | EC50 [3] [µM] | Activity [4] | IC50 [5] [µM] | EC50 [6] [µM] | IC50 [7] [µM] | Activity (Escherichia coli [8]) | Activity (Escherichia coli [9])
1 | CC(=O)C(=O)[C@H](O)[C@H](C)O | Toxic | inactive | 26.5 | 10 | Dose-dependent effect |  |  |  |  | 
2 | CCCCCC(=O)C(=O)[C@@H](O)CO |  |  |  |  |  | 5 |  |  |  | 
3 | CC(=O)C(=O)[C@@H](O)CO | Toxic |  | 0.076 | 0.032 |  |  |  |  |  | 
4 | O=C(C(=O)C(F)(F)F)[C@@H](O)CO |  |  |  |  |  |  | 30 |  |  | 
5 | CC(=O)C(=O)[C@H](O)[C@@H](C)O | Toxic | inactive | 19.5 | 11.6 | Dose-dependent effect |  |  | 160 | inactive | inactive
6 | CC(=O)C(=O)[C@@H](O)[C@H](C)O | Toxic | inactive | 6.21 | 1.87 | Dose-dependent effect |  |  | 57.5 | Active | Active
7 | CC(=O)C(=O)[C@@H](O)[C@@H](C)O (single isomer, unassigned) | Toxic | inactive | 0.65 | 0.14 | Dose-dependent effect |  |  |  |  | 
8 | CC(=O)C(=O)[C@H](O)CO |  |  |  |  |  |  | 30 |  |  | 
